# Data taken from ChEMBL document CHEMBL4376902, “CN128: A New Orally Active Hydroxypyridinone Iron Chelator” (J Med Chem, 2020).
# Experiments:
# [1] = Binding affinity to Cu2+ ion assessed as affinity constant by spectrophotometric titration method
# [2] = Apparent clearance in Sprague-Dawley rat at 75 umol/kg, po measured up to 1440 mins by LC/MS/MS analysis; format: ADME, organism-based; settings: in vivo, read-out: CL(app) (converted)
# [3] = Toxicity in Sprague-Dawley rat assessed as induction of histopathological changes in bone marrow at 25 to 116 mg/kg, po dosed daily for 4 weeks and measured after additional 4 weeks period in absence of drug; format: organism-based; settings: in vivo, 672 h
# [4] = AUC (0 to infinity) in Sprague-Dawley rat at 75 umol/kg, po measured up to 1440 mins by LC/MS/MS analysis; format: ADME, organism-based; parameters: dose 75 umol/kg, route oral, time infinity; settings: in vivo, 24 h
# [5] = tested on: Mus musculus; test: Toxicity in mouse assessed as reduction in neutrophils counts at 200 mg/kg, po dosed once daily for 2 months as 5 days per week schedule; settings: in vivo, 120 h
# [6] = Binding affinity to Zn2+ ion assessed as affinity constant by spectrophotometric titration method
# [7] = Toxicity in Sprague-Dawley rat assessed as induction of histopathological changes in bone marrow at 25 to 116 mg/kg, po dosed daily for 4 weeks during chronic 4 week toxicity test; format: organism-based; settings: in vivo, 672 h
# [8] = Drug metabolism in rat liver microsomes assessed as oxidative metabolism incubated for 1 hr relative to deferiprone; format: ADME, Microsome
# [9] = Drug metabolism in rat liver microsomes assessed as glucuronidation incubated for 1 hr relative to deferiprone; format: ADME, Microsome
# Summary of the method: (§1)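 Compound incubated 1 h with rat or human liver microsomes, n = 4, mean ± SD. Glucuronide formed given as percentage of total chelator added. Oxidative metabolism assessed separately.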
# [10] = Drug level in rat stomach at 150 umol/kg, po measured measured up to 6 hrs by LC-MS/MS analysis; format: ADME, organism-based; settings: in vivo
# Summary of the method: (§2)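 Single oral dose of 150 μmol/kg to SD rats, half male and half female, n=6 per group. Rats decapitated at 10 min, 30 min, 2 h and 6 h. Tissues dissected, saline-washed, weighed and homogenised in acetonitrile/water 1:9 (125 mg/mL). Drug level measured against plasma; mean ± SE.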
# [11] = Toxicity in Sprague-Dawley rat assessed as induction of histopathological changes in pancreas at 25 to 116 mg/kg, po dosed daily for 4 weeks during chronic 4 week toxicity test; format: organism-based; settings: in vivo, 672 h
# [12] = tested on: Mus musculus; test: Toxicity in mouse assessed as reduction in total white cell counts at 200 mg/kg, po dosed once daily for 2 months as 5 days per week schedule; settings: in vivo, 120 h
# [13] = tested on: Mus musculus; test: Toxicity in mouse assessed as reduction in monocytes counts at 200 mg/kg, po dosed once daily for 2 months as 5 days per week schedule; settings: in vivo, 120 h
# [14] = Ratio of drug level in liver to plasma in rat at 150 umol/kg, po measured within 10 mins by LC-MS/MS analysis; format: ADME, organism-based; settings: liver and plasma
# Summary of the method: (§3)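 SD rats (half male, half female, n = 6 per group) given a single oral 150 μmol/kg dose. Killed at 10 min, 30 min, 2 h or 6 h; tissues washed in saline, weighed and homogenised in acetonitrile/water 1:9 (125 mg/mL). Tissue levels compared with plasma.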
# [15] = Drug metabolism in rat bile assessed as (2S,3S,4S,5R,6S)-6-[[1-[(1R)-1-benzyl-2-hydroxyethyl]-2-methyl-4-oxo-3-pyridyl]oxy]-3,4,5-trihydroxy-tetrahydropyran-2-carboxylic acid formation at 150 umol/kg, po by LC/TOF/MS/MS analysis; format: ADME, organism-based; settings: in vivo
# Summary of the method: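 Bile collected from rats after an oral dose of 150 μmol/kg. Metabolites characterised by β-glucuronidase hydrolysis and LC-TOFMS/MS. M2/M1 ratio followed over 8 h.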
# [16] = tested on: Rattus norvegicus; test: Iron scavenging activity in 59Fe-ferritin-loaded rat assessed as iron mobilization level at 450 umol/kg, po dosed 1 hr after 59Fe-ferritin injection and measured 24 hrs after 59Fe-ferritin injection by gamma counting method relative to control; format: functional
# Summary of the method: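 Male SD rats, 300 g, fasted overnight, given about 1 μC 59Fe-ferritin i.v. under isoflurane. Chelator gavaged 1 h later, then rats housed in metabolic cages; food returned 1 h after dosing. Killed 24 h after 59Fe-ferritin. Urine, faeces, liver and gut gamma-counted. 8 rats per condition.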
# [17] = Lipophilicity coefficient, logP of the compound in Tris buffer at pH 7.0 (100 mM/n-octanol); format: physicochemical
# Summary of the method: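 Octanol/water partition measured between n-octanol and 100 mM Tris buffer, pH 7.0.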
# [18] = AUC (0 to infinity) in Sprague-Dawley rat at 150 umol/kg, po measured up to 1440 mins by LC/MS/MS analysis; format: ADME, organism-based; parameters: dose 150 umol/kg, route oral, time infinity; settings: in vivo, 24 h
# [19] = Drug metabolism in human liver microsomes assessed as glucuronidation incubated for 1 hr relative to deferiprone; format: ADME, Microsome; summary of the method: as §1
# [20] = Drug metabolism in human liver microsomes assessed as oxidative metabolism incubated for 1 hr relative to deferiprone; format: ADME, Microsome
# [21] = Apparent clearance in Sprague-Dawley rat at 150 umol/kg, po measured up to 1440 mins by LC/MS/MS analysis; format: ADME, organism-based; settings: in vivo, read-out: CL(app) (converted)
# [22] = Apparent volume of distribution in Sprague-Dawley rat at 300 umol/kg, po measured up to 1440 mins by LC/MS/MS analysis; format: ADME, organism-based; settings: in vivo, 24 h
# [23] = Acid dissociation constant, pKa1 of the compound over pH 1.8 to 11.0 by spectrophotometric titration method; format: physicochemical
# Summary of the method: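 Automated spectrophotometric titration with 0.1 M KOH in 0.1 pH-unit steps. Reading accepted as stable when drift was <0.01 pH unit after a 1.5 min incubation. 10 mm path length cuvette. Spectra fitted by computer to obtain the pKa values.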
# [24] = Binding affinity to Mg2+ ion assessed as affinity constant by spectrophotometric titration method
# [25] = Cmax in Sprague-Dawley rat at 300 umol/kg, po measured up to 1440 mins by LC/MS/MS analysis; format: ADME, organism-based; parameters: dose 300 umol/kg, route oral; settings: in vivo
# [26] = Binding affinity to Ni2+ ion assessed as pM value by spectrophotometric titration method
# [27] = Binding affinity to Al3+ ion assessed as affinity constant by spectrophotometric titration method
# [28] = Ratio of drug level in intestine to plasma in rat at 150 umol/kg, po measured within 10 mins by LC-MS/MS analysis; format: ADME, organism-based; settings: intestine and plasma; summary of the method: as §3
# [29] = Drug level in rat liver at 150 umol/kg, po measured measured up to 6 hrs by LC-MS/MS analysis; format: ADME, organism-based; settings: in vivo; summary of the method: as §2
# [30] = tested on: Rattus norvegicus; test: Iron scavenging activity in iron-overloaded rat assessed as iron removal efficacy at 75 to 1200 umol/kg, po relative to control; format: functional
# Summary of the method: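 Male SD rats (300 g), fasted overnight, given about 1 μC 59Fe-ferritin i.v. under isoflurane; chelator by oral gavage 1 h later; doses 75, 150, 300, 600 and 1200 μmol/kg. Rats housed in metabolic cages, food returned 1 h post-dose; killed 24 h after ferritin injection. Urine, faeces, liver and gut gamma-counted. Iron removal expressed as % efficacy.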
smiles,measurement,setting,value
Cc1c(O)c(O)cc[n+]1[C@@H](CO)Cc1ccccc1.[Cl-],K,[1],8.31 pM
same,log K,[1],10.4
same,CL/F,[2],21.2 mL/min/kg
same,Activity,[3],Non-Toxic
same,AUC,[4],16400 ng·h/mL
same,Activity,[5],Non-Toxic
same,K,[6],6.15 pM
same,log K,[6],7.05
same,Activity,[7],Toxic
same,Drug metabolism,[8],Metabolite_Detected
same,Drug metabolism,[9],Metabolite_Detected
same,Drug uptake,[10],Not Active
same,Activity,[11],Toxic
same,Activity,[12],Non-Toxic
same,Activity,[13],Non-Toxic
same,Kp at 10 min,[14],3.3 to 8.8
same,Drug metabolism,[15],Metabolite_Detected
same,Activity,[16],24.8%
same,logD,[17],0.62
same,AUC,[18],37700 ng·h/mL
same,Drug metabolism,[19],Metabolite_Detected
same,Drug metabolism,[20],Metabolite_Detected
same,CL/F,[21],19 mL/min/kg
same,Vz,[22],3.72 L/kg
same,pKa,[23],3.26
same,log K,[24],9.12
same,Cmax,[25],41900 ng/mL
same,pM,[26],6.17
same,K,[27],13 pM
same,log K,[27],12.2
same,Kp at 10 min,[28],3.3 to 8.8
same,Drug uptake,[29],Not Active
same,Activity,[30],3.6 - 48.5%
